A selection: hits, their analogues and other compounds. The true share with any hit is near 1.8%.
M4 PAM = human M4 muscarinic receptor positive allosteric modulators, primary screen, CHO-K1 cells, Fluo-8 calcium fluorescence | Muscarinic acetylcholine receptor M4 (Homo sapiens), P08173 | CHO-K1 hM4/Gqi5, ACh EC20; 0% = ACh EC20, 100% = maximal ACh | activation, % at 3 µM | actives 0.4% (n = 360,000);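 active = activation above its plate's cutoff, the mean activation of sample wells plus 3 SD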
Target sequence (P08173 whole entry, looked up): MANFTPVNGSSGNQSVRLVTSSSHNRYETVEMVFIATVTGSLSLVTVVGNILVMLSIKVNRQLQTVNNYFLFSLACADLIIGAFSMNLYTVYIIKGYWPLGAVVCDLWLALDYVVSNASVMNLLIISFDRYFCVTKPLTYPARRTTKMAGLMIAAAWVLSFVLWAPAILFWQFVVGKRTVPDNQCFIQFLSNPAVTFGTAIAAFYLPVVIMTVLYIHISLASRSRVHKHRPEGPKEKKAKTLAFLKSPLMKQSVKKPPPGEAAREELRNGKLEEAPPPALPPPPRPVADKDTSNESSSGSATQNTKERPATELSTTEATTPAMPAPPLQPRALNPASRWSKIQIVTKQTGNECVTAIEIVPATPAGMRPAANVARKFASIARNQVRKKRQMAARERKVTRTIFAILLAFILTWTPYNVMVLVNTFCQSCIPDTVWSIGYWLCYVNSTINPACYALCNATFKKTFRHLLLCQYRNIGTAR
CHRM5 PAM = human M5 muscarinic receptor positive allosteric modulators, primary screen, CHO-K1 cells, Fluo-8 calcium fluorescence | Muscarinic acetylcholine receptor M5 (Homo sapiens), P08912 | activation, % at 3 µM | AID 624038, 2012 | actives 0.3% (n = 360,000) | CHO-K1 hM5, ACh EC20 PAM; 0% = ACh EC20, 100% = ACh EC100;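 active = activation above the run cutoff, the mean activation of all test compounds plus 3 SD, cut at about 18% in these data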
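System: CHO-K1 hM5 cells. Reagent: acetylcholine, EC20 level. Compound dosing: single dose, 3 µM nominal final test concentration. Timing: Post-acetylcholine fluorescence recording 140 s. Detection: Fluo-8 calcium fluorescence. Read-out: % activation, ACh-normalized. Benchmarks: ACh EC20 and EC100 wells. Repeats: singlicate, one well per test compound.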
CHRM4 agonist = human M4 muscarinic receptor agonists, primary screen, CHO-K1 cells, Fluo-8 calcium fluorescence | activation, % at 3 µM | Muscarinic acetylcholine receptor M4 (Homo sapiens), P08173 | AID 624127, 2012 | CHO-K1 hM4/Gqi5; vehicle 0%, full acetylcholine response 100% | actives 0.14% (n = 360,000);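 active = activation above the run mean over all test wells plus 3 SD, cut at about 32% in these data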;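 note: peak over basal fluorescence ratio per well then scaled between controls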
CHRM5 agonist = human M5 muscarinic receptor agonists, primary screen, CHO-K1 cells, Fluo-8 calcium fluorescence | Muscarinic acetylcholine receptor M5 (Homo sapiens), P08912 | CHO-K1 hM5 cells; 0% DMSO wells, 100% maximal acetylcholine response | activation, % at 3 µM | actives 0.19% (n = 360,000) | AID 624037, 2012;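 active = activation above the run's mean over test compounds plus 3 SD, cut at about 23% in these data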;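 note: signal is peak over basal fluorescence ratio across the kinetic read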
CHRM5 antagonist = human M5 muscarinic receptor antagonists, primary screen, CHO cells, Fluo-8 calcium fluorescence. Muscarinic acetylcholine receptor M5 (Homo sapiens), P08912. CHO-hM5 cells, ACh EC80. inhibition, % at 3 µM. actives 0.59% (n = 360,000);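 active = inhibition above a per-plate cutoff, the mean of that plate's test compounds plus 3 SD, cut at about 27% in these data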
CHRM4 antagonist = human M4 muscarinic receptor antagonists, primary screen, CHO cells, Fluo-8 calcium fluorescence; Muscarinic acetylcholine receptor M4 (Homo sapiens), P08173; actives 0.73% (n = 360,000); inhibition, % at 3 µM; CHO-hM4 cells, ACh EC80;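 active = inhibition above its plate's cutoff, the mean inhibition of sample wells plus 3 SD, cut at about 27% in these data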
Of the large screens only hits and unclear results are named; the others gave an inactive call; ! = not active in a repeat.

Cn1c(=O)[nH]c(=O)c2c1nc(N1CCCCC1)n2CCSc1nc2ccccc2o1	CHRM4 antagonist 81.1
Nc1[nH]n2c(=O)c3c(nc2c1N=Nc1ccc(Cl)cc1)CCCC3	none
O=C(NNC(=O)c1cc(-c2ccc(Cl)cc2)nc2ccccc12)c1csc(N2CCOCC2)n1	none
Cc1[nH]c2ccccc2c1CC#N	none
Cc1occc1C(=O)Nc1sc2c(c1C(N)=O)CCC(C(C)(C)C)C2 (centres undefined)	M4 PAM 29
COC(=O)CCCC1=CC2=CC(=O)C(C)(OC(=O)c3cccs3)C(=O)C2=CN1Cc1ccccc1 (centres undefined)	none
Cc1ccc(/C=N\NC(=O)c2ccc3c(c2)OCO3)o1	none
O=C1Nc2ccccc2/C1=C/C(=O)c1cccs1	CHRM5 PAM 18.6
CC(=O)OC1c2ccccc2C(=O)N1Cc1ccccc1Cl (centres undefined)	CHRM4 antagonist 34
COc1ccc(N2C(=O)c3ccc(C(=O)Nc4ccccc4O)cc3C2=O)cc1	none
CN(C)CCN(Cc1cccs1)c1ccccn1	CHRM4 antagonist 27
CC(=O)c1csc(CS(=O)(=O)c2ccccn2)n1	CHRM5 PAM 20
COc1ccccc1OCC(O)CN1CCN(CC(=O)Nc2c(C)cccc2C)CC1 (centres undefined)	CHRM4 antagonist 28!
Cn1c(=O)c(C(=O)NCC2CCCO2)c(O)c2ccccc21 (centres undefined)	CHRM4 antagonist 33
CCN(CC)CCCCCCCCOC(=O)c1cc(OC)c(OC)c(OC)c1	CHRM4 antagonist 28.9
Cc1c(C(=O)NCC(c2ccco2)N(C)C)oc2c(Cl)cccc12 (centres undefined)	none
O=C1CSCc2nc3ccccc3n21	none
CNC(=S)N1CCN(c2cccc(OC)c2)CC1	CHRM4 antagonist 33
COc1ccccc1C(=O)Nc1nc(-c2ccc(S(=O)(=O)N3CCOCC3)cc2)cs1	CHRM5 antagonist 30, CHRM4 antagonist 36
COc1ccc(N(CC(=O)NCc2cccs2)S(=O)(=O)c2cccc(C)c2)cc1	none
C(=C\c1ccco1)/C1=NN(c2ccccc2)C(c2ccco2)C1 (centres undefined)	none
Cc1nc2scc(-c3ccccc3)c2c(=O)o1	CHRM5 PAM 23.3
Clc1ccc(-c2nnc3c4ccccc4nc(N4CCOCC4)n23)cc1Cl	none
O=C(CN1C(=O)NC2(CCCCC2)C1=O)NCC(=O)Nc1ccc(F)c(F)c1	none
CCOC(=O)CSc1nc2c(cnn2-c2ccc(C)cc2)c(=O)[nH]1	M4 PAM 19
CCC(C)c1ccc(NC(=O)C/C(C)=N/NC(=O)c2cnccn2)cc1 (centres undefined)	none
CCc1c(-c2cccc(OC)c2)ncn1Cc1cccc(-c2ccccc2)c1	CHRM4 antagonist 34
Cn1nc(C(=O)Nc2cccc(C(=O)NC3CC3)c2)c2ccccc2c1=O	none
COc1ccc(C(O)(CCc2ccccc2)CCN2CCCCC2)cc1 (centres undefined)	none
O=C(CNC(=O)Cc1ccccc1)N=Nc1c(O)n(Cc2ccc3c(c2)OCO3)c2ccccc12	M4 PAM 21
COc1ccc(S(=O)(=O)n2c(N)nc3ccccc32)cc1	CHRM5 antagonist 69, CHRM4 antagonist 73
Cc1ccccc1NS(=O)(=O)c1ccc2c(c1)NC(=O)CO2	none
CN1CCN(C2=Cc3ccccc3Sc3cc(F)ccc32)CC1	CHRM5 antagonist 27.7
Cc1ccnc(NC(=O)CCC(=O)N(CC(=O)NC(C)(C)C)c2ccc3c(c2)OCO3)c1	none
Cc1cc(/C=C2\SC(=S)N(C)C2=O)c(C)n1-c1ccccc1O	CHRM4 antagonist 27
COc1ccc(C(=O)/C=C2/C(=O)Nc3ccccc32)cc1OC	none
O=c1c2c(nc3nc(CCc4ccccc4)[nH]n13)CCC2	CHRM5 PAM 22
CN1C(=O)N(c2ccc(Cl)cc2)C(C)(O)CC1(C)C (centres undefined)	CHRM5 PAM 24.7
COc1ccc(OC)c(NC(=O)c2nc(S(=O)(=O)Cc3ccccc3)ncc2Cl)c1	CHRM4 antagonist 44
COc1ccc(NC(=O)CN(C)C(=O)C(C)Oc2ccc(Br)cc2)cc1 (centres undefined)	none
O=C(Nc1ccccc1)c1ccccc1OCC(O)CN1C(=O)c2ccccc2S1(=O)=O (centres undefined)	CHRM4 antagonist 31.5
COc1cccc(NC(=O)CCN2C(=O)C3CC=CCC3C2=O)c1 (centres undefined)	none
CC1(c2ccc(OC(F)F)cc2)NC(=O)N(CC(=O)N2CCN(C(=O)c3ccco3)CC2)C1=O (centres undefined)	none
COc1ccc(-c2csc(NC(=O)c3ccccc3S(C)(=O)=O)n2)cc1	none
Cc1ccc(C(=O)N(Cc2ccccc2)C(C)(C)C)cc1C	CHRM4 antagonist 37
CC(C)[C@H](NC(=O)c1ccccc1F)C(=O)NCc1ccc(S(N)(=O)=O)cc1	M4 PAM 15
O=C(Nc1cccnc1)c1cc(Br)c(Br)s1	CHRM5 agonist 26.4
O=C(CC1(O)CCCCC1)OC1CCCC1	none
CCCNNC(=O)C(O)(c1ccccc1)c1ccccc1	none
Cc1cc(NC(=O)c2cccnc2)ccc1NC(=O)c1cc2ccccc2o1	CHRM4 agonist 33.0
O=C(/C=C/c1cn(-c2ccccc2)nc1-c1ccccc1)Nc1ccc(C(=O)O)cc1	CHRM4 antagonist 71
O=C(Nc1ccc(Cl)c(Cl)c1)OCc1cccnc1	CHRM5 antagonist 31, CHRM4 antagonist 34
Cc1cc(C)c2nc(NNC(=O)c3ccc(S(=O)(=O)N4CCc5ccccc5C4)cc3)sc2c1	CHRM5 agonist 59
CN1CCN(C(=O)CCN2C(=O)c3ccccc3C2=O)CC1	none
O=C1c2ccccc2C(=O)N1CCCCSc1nc2ccccc2c(=O)n1CCCN1CCOCC1	none
CCOC(=O)c1sc(NNC(=O)c2ccc(F)cc2)nc1C	CHRM5 PAM 25
Cc1ccc(S(=O)(=O)N2CC3(O)CN(C(=O)OC(C)C)N(C(=O)OC(C)C)CC3(OC(=O)NCc3ccco3)C2)cc1 (centres undefined)	none

High-throughput results: PubChem, The Scripps Research Institute Molecular Screening Center
